# Laboratory results: PubChem BioAssay AID602303 (The Scripps Research Institute Molecular Screening Center, 2012)
# Calls of active or inactive are those of the source.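 Rule for the calls: active = inhibition of 50% or more; inactive = inhibition below 50%.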
# Target: Diacylglycerol lipase-beta (Mus musculus) (UniProt Q91WC9)
# Experiment: mouse DAGLb inhibition, FP-Rh labelling competition – biochemical, in-gel fluorescence, overexpressed mouse DAGLb, triazole urea library, late-stage follow-up (AID 602303)
# Conditions: HEK293T membrane overexpressing mouse DAGLb, gel ABPP FP-Rh; at 0.5 µM; hits give high values
# How it was run: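 System – HEK293T membranes overexpressing mouse DAGLb · Buffer or medium – DPBS · Also added – FP-Rh probe at 5 µM · Compound dosing – one concentration, 0.5 µM · Timing – 30 min compound plus 30 min probe, 37 °C · Signal – in-gel fluorescence after SDS-PAGE · Read-out basis – % inhibition from band IOD versus controls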
# Diacylglycerol lipase-beta (Mus musculus), sequence (Q91WC9 whole entry, looked up): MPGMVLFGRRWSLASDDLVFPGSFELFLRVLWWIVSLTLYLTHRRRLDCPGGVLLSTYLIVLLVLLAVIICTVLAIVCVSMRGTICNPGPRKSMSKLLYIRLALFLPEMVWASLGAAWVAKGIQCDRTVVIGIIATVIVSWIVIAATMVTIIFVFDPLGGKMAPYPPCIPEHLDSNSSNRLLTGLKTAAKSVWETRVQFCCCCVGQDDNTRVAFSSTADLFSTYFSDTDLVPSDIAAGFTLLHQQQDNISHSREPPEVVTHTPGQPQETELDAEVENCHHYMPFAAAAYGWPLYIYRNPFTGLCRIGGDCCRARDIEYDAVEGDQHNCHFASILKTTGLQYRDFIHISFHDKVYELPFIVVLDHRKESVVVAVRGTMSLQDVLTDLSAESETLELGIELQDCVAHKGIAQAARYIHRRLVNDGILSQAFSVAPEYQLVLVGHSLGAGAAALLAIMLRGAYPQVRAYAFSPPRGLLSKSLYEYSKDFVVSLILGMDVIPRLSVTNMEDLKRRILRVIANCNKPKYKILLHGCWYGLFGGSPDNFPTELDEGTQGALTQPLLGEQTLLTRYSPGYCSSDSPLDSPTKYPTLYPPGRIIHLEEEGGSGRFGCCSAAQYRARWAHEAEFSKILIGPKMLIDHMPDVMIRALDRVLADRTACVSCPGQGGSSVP
row,Compound,inhibition
1,O=C(N1CCCCC1)n1ncc(C(O)(c2ccccc2)c2ccccc2)n1,10% (inactive)
2,O=C(N1CCC(C(O)(c2ccccc2)c2ccccc2)CC1)n1nccn1,15% (inactive)
3,O=C(N1CCCCC1)n1ncc(-c2ccc(Oc3ccccc3)cc2)n1,40% (inactive)
4,O=C(N1CCCC1)n1ncc(C(O)(c2ccccc2)c2ccccc2)n1,0% (inactive)
5,COCC1CCCCN1C(=O)n1ncc(C(O)(c2ccccc2)c2ccccc2)n1 (configuration not stated),15% (inactive)
6,O=C(N1CCCC1)n1ncc(C2(O)CCCCC2)n1,25% (inactive)
7,O=C(OC(c1ccccc1)c1cnn(C(=O)N2CCCCC2)n1)N1CCCCC1 (configuration not stated),15% (inactive)
8,COCCCC1CCCCN1C(=O)n1ncc(C(O)(c2ccccc2)c2ccccc2)n1 (configuration not stated),5% (inactive)
9,CC(C)(O)c1cnn(C(=O)N2CCC(C(C)(C)C)CC2)n1,45% (inactive)
10,O=C(N1CCCCC1Cc1ccccc1)n1ncc(C(O)(c2ccccc2)c2ccccc2)n1 (configuration not stated),95%
11,COC1CCN(C(=O)n2ncc(C(O)(c3ccccc3)c3ccccc3)n2)CC1,0% (inactive)
12,CC1CCN(C(=O)n2ncc(C(O)(c3ccccc3)c3ccccc3)n2)CC1,10% (inactive)
13,CC1CCN(C(=O)n2ncc(C(C)(C)O)n2)CC1,35% (inactive)
14,O=C(N1CCc2ccccc2C1)n1ncc(C(O)(c2ccccc2)c2ccccc2)n1,35% (inactive)
15,O=C(N1CCC(C(O)(c2ccccc2)c2ccccc2)CC1)n1ncc(C(O)(c2ccccc2)c2ccccc2)n1,30% (inactive)
16,O=C(N1CCOCC1)n1ncc(C(O)(c2ccccc2)c2ccccc2)n1,15% (inactive)
17,CC(C)(C)C1CCN(C(=O)n2ncc(C(O)(c3ccccc3)c3ccccc3)n2)CC1,45% (inactive)
18,CC(C)(C)C1CCN(C(=O)n2ncc(C3(O)CCCCC3)n2)CC1,20% (inactive)
19,CCC1CCCCN1C(=O)n1ncc(C(O)(c2ccccc2)c2ccccc2)n1 (configuration not stated),10% (inactive)
20,O=C(N(c1ccccc1)c1ccccc1)n1ncc(C(O)(c2ccccc2)c2ccccc2)n1,65%
21,O=C(N1CCC(Cc2ccccc2)CC1)n1ncc(C(O)(c2ccccc2)c2ccccc2)n1,30% (inactive)

# Further lines, results first:
row,inhibition,Compound
1,30% (inactive),O=C(N1CCCC1)n1ccnn1
2,30% (inactive),O=C(N1CCCC1)n1ncc(-c2ccc(Cl)c(Cl)c2)n1
3,0% (inactive),CN(C)C(=O)n1ccnn1
4,25% (inactive),O=C(N1CCCC1)n1ncc(-c2ccc(-c3ccccc3)cc2)n1
5,20% (inactive),COc1ccc2cc(-c3cnn(C(=O)N4CCCCC4)n3)ccc2c1
6,20% (inactive),COc1ccc2cc(-c3cnn(C(=O)N4CCCC4)n3)ccc2c1
7,40% (inactive),O=C(N1CCOCC1)n1ncc(-c2ccc(OC(F)(F)F)cc2)n1
8,35% (inactive),CC(C)(C)C1CCN(C(=O)n2nccn2)CC1
9,60%,C=CCN(CC=C)C(=O)n1ncc(C(O)(c2ccccc2)c2ccccc2)n1
10,15% (inactive),O=C(N1CCCC1)n1ncc(-c2ccc(OC(F)(F)F)cc2)n1
11,35% (inactive),O=C(N1CCCC1)n1ncc(-c2ccccc2)n1
12,25% (inactive),O=C(n1ccnn1)n1c2ccccc2c2ccccc21
13,0% (inactive),O=C(N1CCOCC1)n1ncc(-c2ccccc2)n1
14,20% (inactive),O=C(N1CCOCC1)n1ncc(-c2cc(F)cc(F)c2)n1
15,25% (inactive),CC(C)(O)c1cnn(C(=O)N2CCCCC2)n1
16,50%,C=CCN(CC=C)C(=O)n1ncc(-c2ccc(OC(F)(F)F)cc2)n1

row,inhibition,Compound
1,10% (inactive),O=C(N1CCCC1)n1ncc(-c2cc(F)cc(F)c2)n1
2,40% (inactive),O=C(N1CCOCC1)n1ccnn1
3,25% (inactive),C=CCN(CC=C)C(=O)n1ccnn1
4,45% (inactive),O=C(N1CCCC1)n1ncc(-c2ccc(Oc3ccccc3)cc2)n1
5,20% (inactive),O=C(N1CCCCC1)n1ccnn1
6,5% (inactive),O=C(N(c1ccccc1)c1ccccc1)n1ccnn1
7,5% (inactive),CCN(CC)C(=O)n1ncc(C(O)(c2ccccc2)c2ccccc2)n1
8,0% (inactive),CCN(CC)C(=O)n1ccnn1
9,5% (inactive),C=CCN(CC=C)C(=O)n1ncc(-c2ccccc2)n1
10,35% (inactive),CN1CCN(C(=O)n2ccnn2)CC1
11,25% (inactive),C=CCN(CC=C)C(=O)n1ncc(-c2cc(F)cc(F)c2)n1
12,25% (inactive),CC(C)(O)c1cnn(C(=O)N2CCCC2)n1
13,5% (inactive),O=C(N1CCCCC1)n1ncc(C(O)c2ccccc2)n1 (configuration not stated)
14,25% (inactive),CN(C(=O)n1ccnn1)c1ccccc1
15,35% (inactive),O=C(N1CCCC1)n1ncc(-c2ccc([N+](=O)[O-])cc2)n1
